From ChEMBL document CHEMBL1155465, “"Viologen" dendrimers as antiviral agents: the effect of charge number and distance” (J Med Chem, 2010)
In brackets after ≈: the same amount, converted by molar mass. Activity calls are given as the source filed them. The calls are words filed in the database; no cut-off is given here.

Experiments:
[1] = system: Human immunodeficiency virus 1; assay: Antiviral activity against HIV1 NL4-3 pseudotyped with VSV-G envelope infected in human C8166 cells assessed as inhibition of GFP expression after 48 hrs by flow cytometry; assay type: functional, organism-based
In short: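 VSV-G-pseudotyped (env-deficient) GFP-encoding NL4.3 taken from transfection supernatant at 60 h and clarified at 450g for 10 min. Used to infect 3 × 10⁴ C8166 cells (RPMI 1640, 10% FCS) with graded compound concentrations. GFP expression read by flow cytometry 48 h post-infection, with the no-compound infection control set as 100%.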

[2] = system: Vesicular stomatitis virus; assay: Antiviral activity against VSV infected in human E6SM cell assessed as inhibition of virus-induced cytopathicity; assay type: functional, organism-based
[3] = Cytotoxicity against human HeLa cells by MTT assay; assay type: cell-based
Reovirus sp. = assay: Antiviral activity against Reovirus infected in african green monkey Vero cells assessed as inhibition of virus-induced cytopathicity; assay type: functional, organism-based
Vaccinia virus = assay: Antiviral activity against Vaccina virus infected in human E6SM cell assessed as inhibition of virus-induced cytopathicity; assay type: functional, organism-based; conditions: Orthopoxvirus vaccinia
Human respirovirus 3 = assay: Antiviral activity against Parainfluenza virus 3 infected in african green monkey Vero cells assessed as inhibition of virus-induced cytopathicity; assay type: functional, organism-based; conditions: Human respirovirus 3, Vero
Human alphaherpesvirus 2 = assay: Antiviral activity against HSV2 G infected in human E6SM cell assessed as inhibition of virus-induced cytopathicity; assay type: functional, organism-based; conditions: Human alphaherpesvirus 2, strain G
[4] = system: Vesicular stomatitis virus; assay: Antiviral activity against VSV infected in human HeLa cell assessed as inhibition of virus-induced cytopathicity; assay type: functional, organism-based
[5] = system: Respiratory syncytial virus; assay: Antiviral activity against RSV infected in human HeLa cell assessed as inhibition of virus-induced cytopathicity; assay type: functional, organism-based
Human alphaherpesvirus 1 [6] = assay: Antiviral activity against TK-deficient acyclovir-resistant HSV1 KOS infected in human E6SM cell assessed as inhibition of virus-induced cytopathicity; assay type: functional, organism-based; conditions: Human alphaherpesvirus 1, KOS
Human alphaherpesvirus 1 [7] = assay: Antiviral activity against HSV1 KOS infected in human E6SM cell assessed as inhibition of virus-induced cytopathicity; assay type: functional, organism-based; conditions: Human alphaherpesvirus 1, KOS
Sindbis virus = assay: Antiviral activity against Sindbis virus infected in african green monkey Vero cells assessed as inhibition of virus-induced cytopathicity; assay type: functional, organism-based
Punta Toro virus = assay: Antiviral activity against Punta Toro virus infected in african green monkey Vero cells assessed as inhibition of virus-induced cytopathicity; assay type: functional, organism-based
[8] = Cytotoxicity against human E6SM cells by MTT assay; assay type: cell-based
[9] = Cytotoxicity against african green monkey Vero cells by MTT assay; assay type: cell-based; conditions: chlorocebus sabaeus
[10] = Selectivity index, ratio of CC50 for human MT4 cells to EC50 for HIV1 3B; assay type: toxicity, cell-based; conditions: read-out: Ratio CC50/EC50
In short: (§1)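 MT-4 cells in RPMI 1640 with 10% heat-inactivated FCS, 2 mM L-glutamine, 0.1% bicarbonate and gentamicin, seeded at 6 × 10⁵ cells/mL final with virus or mock infection. Viability read by MTT after 5 days at 540 and 690 nm, using the median OD of three wells. CC50 is 50% loss of mock-infected OD540. EC50 is 50% inhibition of virus-induced CPE. SI = CC50/EC50. Mean ± SD of ≥2 experiments.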

[11] = system: Simian immunodeficiency virus; assay: Antiviral activity against SIV MAC251 infected in human MT4 cells after 5 days by MTT assay; assay type: functional, organism-based; conditions: MAC251, MT4, 120 h; in short: as §1
[12] = system: Human immunodeficiency virus 1; assay: Antiviral activity against HIV1 3B infected in human MT4 cells after 5 days by MTT assay; assay type: functional, organism-based; conditions: Human immunodeficiency virus 1, 3B, MT4, 120 h; in short: as §1
[13] = Cytotoxicity against human MT4 cells after 5 days by MTT assay; assay type: cell-based; in short: as §1
[14] = system: Human immunodeficiency virus 2; assay: Antiviral activity against HIV2 ROD infected in human MT4 cells after 5 days by MTT assay; assay type: functional, organism-based; conditions: Human immunodeficiency virus 2, ISOLATE ROD, MT4, 120 h; in short: as §1
[15] = system: Human immunodeficiency virus; assay: Antiviral activity against HIV SO6141 infected in human MT4 cells after 5 days by MTT assay; assay type: functional, organism-based; conditions: Human immunodeficiency virus 1, SO6141, MT4, 120 h; in short: as §1
[16] = system: Human immunodeficiency virus 1; assay: Antiviral activity against HIV1 3B infected in human PBMC assessed as inhibition of viral p24 antigen production by ELISA; assay type: functional, organism-based; conditions: Human immunodeficiency virus 1, 3B
In short: (§2)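 PBMCs infected with HIV-1 IIIB and cultured with a range of compound concentrations. EC50 is 50% inhibition of supernatant p24 core antigen (ELISA) relative to drug-free culture. CC50 is 50% reduction in cell viability. SI = CC50/EC50. Mean ± SD of ≥2 experiments.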

[17] = Selectivity index, ratio of CC50 for human PBMC to EC50 for HIV1 3B; in short: as §2
[18] = Cytotoxicity against human PBMC after 5 days by MTT assay; assay type: cell-based; in short: as §2

Compound	EC50 [2] [µg/mL]	MCC [3] [µg/mL]	EC50 (Reovirus sp.) [µg/mL]	EC50 (Vaccinia virus) [µg/mL]	EC50 (Human respirovirus 3) [µg/mL]	EC50 (Human alphaherpesvirus 2) [µg/mL]	EC50 [4] [µg/mL]	EC50 [5] [µg/mL]	EC50 (Human alphaherpesvirus 1 [6]) [µg/mL]	EC50 (Human alphaherpesvirus 1 [7]) [µg/mL]	EC50 (Sindbis virus) [µg/mL]	EC50 (Punta Toro virus) [µg/mL]	MCC [8] [µg/mL]	MCC [9] [µg/mL]	selectivity ratio [10]	EC50 [11] [µM]	EC50 [12] [µM]	CC50 at 120 h [13] [µM]	EC50 [14] [µM]	EC50 [15] [µM]	other results
c1cc(CN2CCCNCCNCCCNCC2)ccc1CN1CCCNCCNCCCNCC1	–	–	–	–	–	–	–	–	–	–	–	–	–	–	–	–	–	–	–	–	inhibition [1]: inactive
O=c1[nH]c(=O)n([C@H]2C[C@H](O)[C@@H](CO)O2)cc1/C=C/Br [BRIVUDINE]	> 400	> 400	> 400	9.6 (≈ 28.8 µM)	> 400	80 (≈ 240 µM)	> 400	> 400	> 400	0.384 (≈ 1.15 µM)	> 400	> 400	> 400	> 400	–	–	–	–	–	–	–
OCC[n+]1ccc(-c2cc[n+](Cc3cc(C[n+]4ccc(-c5cc[n+](CCO)cc5)cc4)cc(C[n+]4ccc(-c5cc[n+](CCO)cc5)cc4)c3)cc2)cc1	–	–	–	–	–	–	–	–	–	–	–	–	–	–	3.11	37.7	33.3	> 104	> 104	> 104	–
CC[n+]1ccc(-c2cc[n+](Cc3cc(C[n+]4ccc(-c5cc[n+](CC)cc5)cc4)cc(-[n+]4ccc(-c5cc[n+](-c6cc(C[n+]7ccc(-c8cc[n+](CC)cc8)cc7)cc(C[n+]7ccc(-c8cc[n+](CC)cc8)cc7)c6)cc5)cc4)c3)cc2)cc1.F[P-](F)(F)(F)(F)F.F[P-](F)(F)(F)(F)F.F[P-](F)(F)(F)(F)F.F[P-](F)(F)(F)(F)F.F[P-](F)(F)(F)(F)F.F[P-](F)(F)(F)(F)F.F[P-](F)(F)(F)(F)F.F[P-](F)(F)(F)(F)F.F[P-](F)(F)(F)(F)F.F[P-](F)(F)(F)(F)F	> 50	> 50	> 50	> 50	> 50	50	> 50	50	30	6	> 50	> 50	> 50	> 50	48.5	> 49	1.01	> 49	> 49	> 49	EC50 [16]: 0.79 µg/mL; Ratio CC50/EC50 [17]: 34; CC50 at 120 h [18]: 26.8 µg/mL
